Data reported in ChEMBL document CHEMBL3259769, “Symmetric adamantyl-diureas as soluble epoxide hydrolase inhibitors” (Bioorg Med Chem Lett, 2014).
≈ marks a conversion by molar mass, not a printed value. Blank lines part the entries; values can stand above or below the compound they belong to.

Tests used:
[1] = molecular target: T1, Bifunctional epoxide hydrolase 2 (Homo sapiens, UniProt P34913); assay: Displacement of ACPU from recombinant human soluble epoxide hydrolase after 1.5 hrs by FRET assay
T1 sequence (P34913 whole entry): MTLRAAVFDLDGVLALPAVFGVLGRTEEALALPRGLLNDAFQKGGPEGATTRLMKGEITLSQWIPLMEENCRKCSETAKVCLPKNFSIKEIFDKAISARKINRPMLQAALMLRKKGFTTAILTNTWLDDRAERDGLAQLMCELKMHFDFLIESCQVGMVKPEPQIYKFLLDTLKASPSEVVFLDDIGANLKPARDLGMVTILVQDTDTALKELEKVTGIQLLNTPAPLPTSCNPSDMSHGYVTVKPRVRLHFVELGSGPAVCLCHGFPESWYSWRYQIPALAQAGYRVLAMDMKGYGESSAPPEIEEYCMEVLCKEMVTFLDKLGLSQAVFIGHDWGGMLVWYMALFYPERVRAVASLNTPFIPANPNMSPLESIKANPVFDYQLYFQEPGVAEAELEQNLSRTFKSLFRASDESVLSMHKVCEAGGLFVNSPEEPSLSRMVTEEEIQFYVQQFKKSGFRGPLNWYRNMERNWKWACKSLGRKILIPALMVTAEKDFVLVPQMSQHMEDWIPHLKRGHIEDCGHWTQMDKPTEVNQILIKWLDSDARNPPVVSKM
How it was run: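 Human sEH was preincubated with an equimolar amount of the fluorescent reporter ACPU for 2 h at rt. The complex (20 nM) was used in 100 mM sodium phosphate with 0.1% gelatin, pH 7.4, on gelatin-precoated plates. Inhibitor was added as 12 two-fold dilutions, with DMSO as control, and incubated 1.5 h. Fluorescence (ex 280/em 450 nm) was normalised to baseline and fitted to a three-state equilibrium model to give Ki.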

[2] = molecular target: T1, Bifunctional epoxide hydrolase 2; assay: Inhibition of recombinant human soluble epoxide hydrolase using CMNPC as substrate preincubated for 5 mins followed by substrate addition measured at 5 mins post substrate addition by fluorescence assay in presence of 0.1 mg/mL BSA
[3] = molecular target: T1, Bifunctional epoxide hydrolase 2; assay: Inhibition of recombinant human soluble epoxide hydrolase using CMNPC as substrate preincubated for 5 mins followed by substrate addition measured at 5 mins post substrate addition by fluorescence assay in presence of 1 mg/mL BSA
[4] = Solubility of the compound in sodium phosphate buffer at pH 7.4 after 24 hrs by LC/MS/MS analysis; type: physicochemical
How it was run: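 Compound suspended in 0.1 M sodium phosphate buffer, pH 7.4, containing 1% DMSO, held 24 h at 30 °C, then 1 h at rt. Centrifuged 10,000 rpm for 10 min; supernatant diluted 5-fold in methanol, 15 min at rt to precipitate salt, then re-centrifuged. Supernatant stored at -20 °C until LC/MS-MS quantitation.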

[5] = Metabolic stability in human liver microsomes assessed as compound remaining at 1 uM after 30 mins by LC/MS/MS analysis in absence of NADPH; type: ADME; settings: read-out: Stability
How it was run: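 Inhibitor added to human liver microsomes (1 mg/mL final) in 0.1 M potassium phosphate, pH 7.4, with 3 mM MgCl2 and 1 mM EDTA. After 5 min at 37 °C, buffer was added in place of NADPH generating system, then 30 min at 37 °C. Stopped with one volume methanol containing 200 nM CUDA surrogate. LC/MS/MS; % remaining; triplicate average.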

[6] = Metabolic stability in human liver microsomes assessed as compound remaining at 1 uM preincubated for 5 mins followed by NADPH addition measured after 30 mins by LC/MS/MS analysis; type: ADME; settings: read-out: Stability
How it was run: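 Human liver microsomes (1 mg/mL final) in 0.1 M potassium phosphate, pH 7.4, 3 mM MgCl2, 1 mM EDTA, were preincubated with inhibitor 5 min at 37 °C. Reaction was started with NADPH generating system and run 30 min at 37 °C. Quenched with one volume methanol containing 200 nM CUDA surrogate. LC/MS/MS; % remaining; triplicate average.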

[7] = molecular target: T2, Bifunctional epoxide hydrolase 2 (Homo sapiens) (UniProt P34913)
T2 sequence (whole entry): T1 sequence (P34913 whole entry)

Compound: O=C(NCCNC(=O)NCC12CC3CC(CC(C3)C1)C2)NCC12CC3CC(CC(C3)C1)C2
IC50 [2]: 179 nM

Compound: O=C(NC1CCCCC1)NC1CCCCC1 [1,3-DICYCLOHEXYLUREA]
solubility at 24 h [4]: 5 µM (≈ 1.12 µg/mL) | remaining at 0.5 h, 1 µM [5]: 100% | remaining at 0.5 h, 1 µM [6]: 22%

Compound: O=C(NC12CC3CC(CC(C3)C1)C2)NC12CC3CC(CC(C3)C1)C2
IC50 [2]: 1.2 nM | IC50 [3]: 1.3 nM | solubility at 24 h [4]: 5 µM (≈ 1.64 µg/mL) | remaining at 0.5 h, 1 µM [5]: 93% | remaining at 0.5 h, 1 µM [6]: 19%

Compound: O=C(NCCCCNC(=O)NC1C2CC3CC(C2)CC1C3)NC1C2CC3CC(C2)CC1C3 (configuration not stated)
IC50 [2]: 10.4 nM

Compound: O=C(NCC1CCN(C(=O)NCC23CC4CC(CC(C4)C2)C3)CC1)NCC12CC3CC(CC(C3)C1)C2
IC50 [2]: 39.7 nM

Compound: O=C(NCC12CC3CC(CC(C3)C1)C2)Nc1ccc(NC(=O)NCC23CC4CC(CC(C4)C2)C3)cc1
IC50 [2]: 780 nM

Compound: O=C(NCCCCCCCCNC(=O)NC1C2CC3CC(C2)CC1C3)NC1C2CC3CC(C2)CC1C3 (configuration not stated)
Ki [1]: 2.4 nM | IC50 [2]: 2.6 nM | IC50 [3]: 4.1 nM | solubility at 24 h [4]: 5 µM (≈ 2.49 µg/mL) | remaining at 0.5 h, 1 µM [5]: 100% | remaining at 0.5 h, 1 µM [6]: 36% | T1/2 [7]: 2.5 min

Compound: O=C(Nc1ccc(NC(=O)NC23CC4CC(CC(C4)C2)C3)cc1)NC12CC3CC(CC(C3)C1)C2
IC50 [2]: 19.5 nM

Other lines, results leading:

Ki [1]: 3.1 nM | IC50 [2]: 0.5 nM | IC50 [3]: 0.8 nM | solubility at 24 h [4]: 10 µM (≈ 5.55 µg/mL) | remaining at 0.5 h, 1 µM [5]: 100% | remaining at 0.5 h, 1 µM [6]: 11% | T1/2 [7]: 11 min
Compound: CC(NC(=O)NCCCCCCCCNC(=O)NC(C)C12CC3CC(CC(C3)C1)C2)C12CC3CC(CC(C3)C1)C2 (configuration not stated)

IC50 [2]: 26.3 nM
Compound: O=C(NCCCCNC(=O)NCC12CC3CC(CC(C3)C1)C2)NCC12CC3CC(CC(C3)C1)C2

Ki [1]: 3.4 nM | IC50 [3]: 0.7 nM | solubility at 24 h [4]: 50 µM (≈ 24.9 µg/mL) | remaining at 0.5 h, 1 µM [5]: 102% | remaining at 0.5 h, 1 µM [6]: 3% | T1/2 [7]: 10 min
Compound: O=C(NCCCCCCNC(=O)NCC12CC3CC(CC(C3)C1)C2)NCC12CC3CC(CC(C3)C1)C2

IC50 [2]: 2.3 nM
Compound: CCC(CNC(=O)NCCCCNC(=O)NCC(CC)C12CC3CC(CC(C3)C1)C2)C12CC3CC(CC(C3)C1)C2 (configuration not stated)

IC50 [2]: 997 nM
Compound: O=C(NCCCCCCCCNC(=O)NC12CC3CC(CC(C3)C1)C2)NC12CC3CC(CC(C3)C1)C2

IC50 [2]: 7.2 nM
Compound: O=C(NCCCCNC(=O)NC12CC3CC(CC(C3)C1)C2)NC12CC3CC(CC(C3)C1)C2

IC50 [2]: 161 nM
Compound: CC(NC(=O)Nc1ccc(NC(=O)NC(C)C23CC4CC(CC(C4)C2)C3)cc1)C12CC3CC(CC(C3)C1)C2 (configuration not stated)

IC50 [2]: 7.3 nM
Compound: O=C(NCCCCCCCCNC(=O)NCC12CC3CC(CC(C3)C1)C2)NCC12CC3CC(CC(C3)C1)C2

Ki [1]: 2.7 nM | IC50 [2]: 1.2 nM | IC50 [3]: 2.5 nM | solubility at 24 h [4]: 10 µM (≈ 4.99 µg/mL) | remaining at 0.5 h, 1 µM [5]: 92% | remaining at 0.5 h, 1 µM [6]: 24% | T1/2 [7]: 8 min
Compound: CC(NC(=O)NCCCCNC(=O)NC(C)C12CC3CC(CC(C3)C1)C2)C12CC3CC(CC(C3)C1)C2 (configuration not stated)

IC50 [2]: 1440 nM
Compound: CCC(CNC(=O)NCCCCCCCCNC(=O)NCC(CC)C12CC3CC(CC(C3)C1)C2)C12CC3CC(CC(C3)C1)C2 (configuration not stated)
